pIC50: −log10 of the molar value.
What was measured:
MDA-MB-231 = assay: Antiproliferative activity against human MDA-MB-231 cells after 72 hrs by colorimetric tetrazolium assay; assay type: functional, cell-based; details: MDA-MB-231, 72 h
Summary of the method: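 MDA-MB-231 cells grown in DMEM with 10% FBS and penicillin/streptomycin at 37 °C, 5% CO2, used within passages 10-25. Seeded at 2400 cells/well in DMEM with 5% FBS for 24 h, then exposed to compound (final DMSO 0.5% v/v) for 72 h. MTS-type tetrazolium reagent added for 2 h at 37 °C, absorbance read at 490 nm, blank subtracted. Triplicate wells. IC50 from sigmoidal viability curve, mean of at least two determinations.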

[1] = biological target: Protein-S-isoprenylcysteine O-methyltransferase (Homo sapiens, UniProt O60725); assay: Inhibition of recombinant ICMT expressed in Sf9 cells using [3H] AdoMet after 20 mins by scintillation counting
Summary of the method: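 Sf9 membranes carrying recombinant Icmt (1.0 μg protein) in 100 mM Hepes pH 7.4, 5 mM MgCl2, 100 μM EDTA. Preincubated with compound (final DMSO 2% v/v) for 20 min at 37 °C. Reaction started with final 1 μM biotin-farnesyl-L-cysteine and 0.5 μM [3H]AdoMet, run 20 min at 37 °C, then stopped with Tween 20. Product captured overnight at 4 °C on streptavidin beads, washed, and counted by scintillation. Mean ± SD of 3 or more determinations.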

Protein-S-isoprenylcysteine O-methyltransferase, sequence (O60725 whole entry): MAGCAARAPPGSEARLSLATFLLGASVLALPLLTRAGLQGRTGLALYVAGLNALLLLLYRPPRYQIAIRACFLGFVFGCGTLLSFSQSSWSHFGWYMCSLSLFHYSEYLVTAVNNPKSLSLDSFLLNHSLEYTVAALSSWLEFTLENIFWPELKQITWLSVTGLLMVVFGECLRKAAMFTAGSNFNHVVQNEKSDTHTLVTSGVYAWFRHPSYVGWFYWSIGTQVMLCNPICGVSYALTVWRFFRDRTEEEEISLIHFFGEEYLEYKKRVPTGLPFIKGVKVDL

CCN(CC)Cc1cn(CC=C(C)C)c2ccccc12
pIC50 (MDA-MB-231): 4.13
pIC50 [1]: 4.17

CC(C)=CCn1cc(CC(N)=O)c2cc(F)ccc21
pIC50 (MDA-MB-231): < 4.00

CCCCCCCCn1cc(CN2CCN(C)CC2)c2cc(-c3cccc(C)c3)ccc21
pIC50 (MDA-MB-231): 5.21
pIC50 [1]: 6.05

CCCCCCCCn1cc(CN2CCOCC2)c2cc(-c3cccc(C)c3)ccc21
pIC50 (MDA-MB-231): 4.61
pIC50 [1]: 5.57

CCCCCCCCn1cc(C(N)=O)c2cc(-c3cccc(C)c3)ccc21
pIC50 (MDA-MB-231): < 4.00

CCCCCCCCn1cc(CCC(N)=O)c2cc(-c3cccc(C)c3)ccc21
pIC50 (MDA-MB-231): 4.68

CCCCCCCCn1cc(CC(=O)OC)c2cc(-c3cccc(C)c3)ccc21
pIC50 (MDA-MB-231): < 4.00
pIC50 [1]: 4.12

CCCCCCCCn1cc(CC(=O)OCC)c2cc(-c3cccc(C)c3)ccc21
pIC50 (MDA-MB-231): < 4.00
pIC50 [1]: < 4.00

CCCCCCCCn1cc(CNC(C)=O)c2cc(-c3cccc(C)c3)ccc21
pIC50 (MDA-MB-231): 4.52
pIC50 [1]: 5.74

CCCCCCCCn1cc(CNS(C)(=O)=O)c2cc(-c3cccc(C)c3)ccc21
pIC50 (MDA-MB-231): 4.76
pIC50 [1]: 5.92

CCCCCCCCn1cc(CC(N)=O)c2cc(-c3ccccc3C)ccc21
pIC50 (MDA-MB-231): 4.67
pIC50 [1]: 6.00

CCCCCCCCn1cc(CN(CC)CC)c2cc(-c3ccccc3C)ccc21
pIC50 (MDA-MB-231): 5.26
pIC50 [1]: 6.22

CCCCCCCCn1cc(CN(CC)CC)c2cc(-c3ccc(C)cc3)ccc21
pIC50 (MDA-MB-231): 5.47
pIC50 [1]: 6.22

CCCCCCCCn1cc(CC(N)=O)c2cc(-c3cccc(OC)c3)ccc21
pIC50 (MDA-MB-231): 4.65
pIC50 [1]: 5.72

CC(C)=CCn1ccc2cc(-c3cccc(C)c3)ccc21
pIC50 (MDA-MB-231): < 4.00

CCN(CC)Cc1cn(CC=C(C)C)c2ccc(-c3cccc(C)c3)cc12
pIC50 (MDA-MB-231): 5.42
pIC50 [1]: 5.62

CCCCCCCCn1cc(CC(N)=O)c2cc(-c3ccccc3)ccc21
pIC50 (MDA-MB-231): 4.59
pIC50 [1]: 5.74

CC(C)=CCn1cc(CN2CCCCC2)c2cc(-c3cccc(C)c3)ccc21
pIC50 (MDA-MB-231): 5.41
pIC50 [1]: 5.68

CC(C)=CCn1cc(CN2CCOCC2)c2cc(-c3cccc(C)c3)ccc21
pIC50 (MDA-MB-231): 4.47

CCCCCCCCn1cc(CC(N)=O)c2ccccc21
pIC50 (MDA-MB-231): 4.30
pIC50 [1]: 5.19

CCCCCCCCn1cc(CC(N)=O)c2cc(F)ccc21
pIC50 (MDA-MB-231): 4.15

CCCCCCCCn1cc(CN(CC)CC)c2cc(F)ccc21
pIC50 (MDA-MB-231): 5.14
pIC50 [1]: 5.39

CCN(CC)Cc1cn(CC=C(C)C)c2ccc(F)cc12
pIC50 (MDA-MB-231): 4.49
pIC50 [1]: 4.46

CC(C)=CCn1cc(CC(N)=O)c2cc(-c3cccc(C)c3)ccc21
pIC50 (MDA-MB-231): 4.55
pIC50 [1]: 5.11

CC(C)=CCC/C(C)=C/Cn1cc(CC(N)=O)c2cc(-c3cccc(C)c3)ccc21
pIC50 (MDA-MB-231): 4.97
pIC50 [1]: 6.00

CCCCCCCCn1cc(CC(=O)N(CC)CC)c2cc(-c3cccc(OC)c3)ccc21
pIC50 (MDA-MB-231): 4.28
pIC50 [1]: 6.10

CCCCCCCCn1cc(CC(=O)N(CC)CC)c2cc(-c3cccc(OCC)c3)ccc21
pIC50 (MDA-MB-231): 4.57
pIC50 [1]: 6.00

CCCCCCCCn1ccc2cc(-c3cccc(C)c3)ccc21
pIC50 (MDA-MB-231): < 4.00
pIC50 [1]: < 4.00

CCCCCCCCn1cc(CC(=O)N(C)C)c2cc(-c3cccc(C)c3)ccc21
pIC50 (MDA-MB-231): 4.51
pIC50 [1]: 5.82

CCCCCCCCn1cc(CC(=O)N(CC)CC)c2cc(-c3cccc(C)c3)ccc21
pIC50 (MDA-MB-231): 4.57
pIC50 [1]: 5.85

CCCCCCCCn1cc(CC(=O)N2CCCC2)c2cc(-c3cccc(C)c3)ccc21
pIC50 (MDA-MB-231): 4.81
pIC50 [1]: 5.92

CCCCCCCCn1cc(CC(=O)N2CCCCC2)c2cc(-c3cccc(C)c3)ccc21
pIC50 (MDA-MB-231): 4.54
pIC50 [1]: 5.74

CCCCCCCCn1cc(CC(=O)N2CCN(C)CC2)c2cc(-c3cccc(C)c3)ccc21
pIC50 (MDA-MB-231): 4.71

CCCCCCCCn1cc(CN)c2cc(-c3cccc(C)c3)ccc21
pIC50 (MDA-MB-231): 5.54
pIC50 [1]: 6.15

CCCCCCCCn1cc(CN(C)C)c2cc(-c3cccc(C)c3)ccc21
pIC50 (MDA-MB-231): 5.17
pIC50 [1]: 5.89

CCCCCCCCn1cc(CN(CC)CC)c2cc(-c3cccc(C)c3)ccc21
pIC50 (MDA-MB-231): 5.44
pIC50 [1]: 6.15

CCCCCCCCn1cc(CN(C(C)C)C(C)C)c2cc(-c3cccc(C)c3)ccc21
pIC50 (MDA-MB-231): 4.70
pIC50 [1]: 5.77

CCCCCCCCn1cc(CN(CCC)CCC)c2cc(-c3cccc(C)c3)ccc21
pIC50 (MDA-MB-231): 4.89
pIC50 [1]: 6.10

CCCCCCCCn1cc(CN(C)C(C)C)c2cc(-c3cccc(C)c3)ccc21
pIC50 (MDA-MB-231): 5.28
pIC50 [1]: 6.05

CCCCCCCCn1cc(CN2CCCC2)c2cc(-c3cccc(C)c3)ccc21
pIC50 (MDA-MB-231): 5.29
pIC50 [1]: 6.30

CCCCCCCCn1cc(CN2CCCCC2)c2cc(-c3cccc(C)c3)ccc21
pIC50 (MDA-MB-231): 5.31
pIC50 [1]: 6.15

CCCCCCCCn1cc(CC(N)=O)c2cc(-c3cccc(OCC)c3)ccc21
pIC50 (MDA-MB-231): 4.73
pIC50 [1]: 5.89

Cc1cccc(-c2ccc3c(c2)c(CC(N)=O)cn3Cc2cccc(C(F)(F)F)c2)c1
pIC50 (MDA-MB-231): 4.76
pIC50 [1]: 5.60

CCCCCCCCn1cc(CC(N)=O)c2cc(-c3ccc(C)cc3)ccc21
pIC50 [1]: 6.00

Cc1cccc(-c2ccc3[nH]cc(CC(N)=O)c3c2)c1
pIC50 (MDA-MB-231): < 4.00
pIC50 [1]: 4.48

— ChEMBL document CHEMBL1255568, “Amino derivatives of indole as potent inhibitors of isoprenylcysteine carboxyl methyltransferase” (J Med Chem, 2010)
